Assays:
HepG2 [1] = test: Antiproliferative activity against human HepG2 cells after 24 hrs by CCK-8 assay; format: functional, cell-based; conditions: HepG2, 24 h
How it was run: (§1)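 Cells in 10% FBS medium with penicillin/streptomycin at 37 °C, 5% CO2; HepG-2 in DMEM, QGY-7703, SMMC-7721 and QSG-7701 in RPMI 1640. Seeded 2 × 10^5 cells/well, grown 24 h, then exposed to five concentrations of compound or 1% DMSO vehicle for 24 h. CCK-8 added for 1 h, absorbance read at 450 nm; IC50 derived from the 5-dose data.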

[2] = Antiproliferative activity against human QSG7701 cells after 24 hrs by CCK-8 assay; format: cell-based; conditions: QSG7701, 24 h; how it was run: as §1
HepG2 [3] = test: Antiproliferative activity against human HepG2 cells at 10 uM after 24 hrs by CCK-8 assay relative to control; format: functional
How it was run: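 HepG-2 grown in DMEM with 10% FBS and penicillin/streptomycin (37 °C, 5% CO2). Seeded 2 × 10^5 cells/well for 24 h, then given a single 10 μM dose or 1% DMSO vehicle for 24 h. CCK-8 reagent for 1 h, A450 read, and percent inhibition calculated against untreated control cells.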

SMMC-7721 = test: Antiproliferative activity against human SMMC7721 cells after 24 hrs by CCK-8 assay; format: functional, cell-based; conditions: SMMC-7721, 24 h; how it was run: as §1
QGY-7703 = test: Antiproliferative activity against human QGY7703 cells after 24 hrs by CCK-8 assay; format: functional, cell-based; conditions: QGY-7703, 24 h; how it was run: as §1

For `C=C1C(=O)O[C@@H]2C3=C(C)[C@@H](OC(=O)c4ccc(CCCC)cc4)CC3[C@](C)(OC(C)=O)CC[C@@H]12` (stereo partly drawn), the IC50 (HepG2 [1]) was 10.3 µM, the IC50 [2] was 45.1 µM and the Activity (HepG2 [3]) was 67.53%. It also gave an IC50 (SMMC-7721) of 7.46 µM and an IC50 (QGY-7703) of 7.2 µM.

`C=C1C(=O)O[C@@H]2C3=C(C)[C@@H](OC(=O)/C=C/c4ccc(SC)cc4)CC3[C@](C)(OC(C)=O)CC[C@@H]12` (stereo partly drawn) showed an Activity (HepG2 [3]) of 36.24%.

With `C=C1C(=O)O[C@@H]2C3=C(C)[C@@H](OC(=O)c4ccc(CCC)cc4)CC3[C@](C)(OC(C)=O)CC[C@@H]12` (stereo partly drawn) the IC50 (HepG2 [1]) was 10.1 µM, the IC50 [2] was 34.3 µM and the Activity (HepG2 [3]) was 62.47%. For the same compound, the IC50 (SMMC-7721) was 6.52 µM and the IC50 (QGY-7703) was 8.33 µM.

For `C=C1C(=O)O[C@@H]2C3=C(C)[C@@H](OC(=O)/C=C/c4ccccc4)CC3[C@](C)(OC(C)=O)CC[C@@H]12` (stereo partly drawn), the IC50 (HepG2 [1]) was 16.2 µM, the IC50 [2] was > 100 µM and the Activity (HepG2 [3]) was 56.11%. It also gave an IC50 (SMMC-7721) of 6.43 µM and an IC50 (QGY-7703) of 18.8 µM.

For `C=C1C(=O)O[C@@H]2C3=C(C)[C@@H](OC(=O)c4ccc(OC)cc4)CC3[C@](C)(OC(C)=O)CC[C@@H]12` (stereo partly drawn), the IC50 (HepG2 [1]) was 12.2 µM, the IC50 [2] was > 100 µM and the Activity (HepG2 [3]) was 53.03%. It also gave an IC50 (SMMC-7721) of 8.93 µM and an IC50 (QGY-7703) of 22.3 µM.

For `C=C1C(=O)O[C@@H]2C3=C(C)[C@@H](OC(=O)c4ccc(OC(F)(F)F)cc4)CC3[C@](C)(OC(C)=O)CC[C@@H]12` (stereo partly drawn), the IC50 (HepG2 [1]) was 7.54 µM, the IC50 [2] was 36.8 µM and the Activity (HepG2 [3]) was 69.25%. The IC50 (SMMC-7721) was 6.1 µM and the IC50 (QGY-7703) was 11.3 µM.

`C=C1C(=O)O[C@@H]2C3=C(C)[C@@H](OC(=O)c4ccc(Br)cc4)CC3[C@](C)(OC(C)=O)CC[C@@H]12` (stereo partly drawn) showed an IC50 (HepG2 [1]) of 7.41 µM, an IC50 [2] of 51.9 µM and an Activity (HepG2 [3]) of 71.06%. It also gave an IC50 (SMMC-7721) of 6.54 µM and an IC50 (QGY-7703) of 13.7 µM.

Work on `C=C1C(=O)O[C@@H]2C3=C(C)[C@@H](O)CC3[C@](C)(OC(C)=O)CC[C@@H]12` (stereo partly drawn) yielded an Activity (HepG2 [3]) of 32.02%.

In the case of `C=C1C(=O)O[C@@H]2C3=C(C)[C@@H](OC(=O)/C=C/c4ccc(C)cc4)CC3[C@](C)(OC(C)=O)CC[C@@H]12` (stereo partly drawn), the IC50 (HepG2 [1]) is reported as 8.67 µM, the IC50 [2] is reported as > 100 µM and the Activity (HepG2 [3]) is reported as 72.03%. For the same compound, the IC50 (SMMC-7721) was 5.06 µM and the IC50 (QGY-7703) was 10.6 µM.

Work on `C=C1C(=O)O[C@@H]2C3=C(C)[C@@H](OC(=O)/C=C/c4ccc(OCC)cc4)CC3[C@](C)(OC(C)=O)CC[C@@H]12` (stereo partly drawn) yielded an Activity (HepG2 [3]) of 49.75%.

For `C=C1C(=O)O[C@@H]2C3=C(C)[C@@H](OC(=O)/C=C/c4ccc(Br)cc4)CC3[C@](C)(OC(C)=O)CC[C@@H]12` (stereo partly drawn), the IC50 (HepG2 [1]) was 11.7 µM, the IC50 [2] was 91.3 µM and the Activity (HepG2 [3]) was 61.39%. It also gave an IC50 (SMMC-7721) of 6.09 µM and an IC50 (QGY-7703) of 8.91 µM.

Compound `C=C1C(=O)O[C@@H]2C3=C(C)[C@@H](OC(=O)c4ccc(CCCCC)cc4)CC3[C@](C)(OC(C)=O)CC[C@@H]12` (stereo partly drawn) has an IC50 (HepG2 [1]) of 10.8 µM, an IC50 [2] of 38.5 µM and an Activity (HepG2 [3]) of 58.08%. It also gave an IC50 (SMMC-7721) of 18.7 µM and an IC50 (QGY-7703) of 7.19 µM.

With `C=C1C(=O)O[C@@H]2C3=C(C)[C@@H](OC(=O)c4ccc(C)cc4)CC3[C@](C)(OC(C)=O)CC[C@@H]12` (stereo partly drawn) the IC50 (HepG2 [1]) was 8.52 µM, the IC50 [2] was > 100 µM and the Activity (HepG2 [3]) was 58.47%. It also gave an IC50 (SMMC-7721) of 6.49 µM and an IC50 (QGY-7703) of 12.2 µM.

For `C=C1C(=O)O[C@@H]2C3=C(C)[C@@H](OC(=O)/C=C/c4ccc(F)cc4)CC3[C@](C)(OC(C)=O)CC[C@@H]12` (stereo partly drawn), the IC50 (HepG2 [1]) was 9.98 µM, the IC50 [2] was > 100 µM and the Activity (HepG2 [3]) was 67.53%. For the same compound, the IC50 (SMMC-7721) was 5.8 µM and the IC50 (QGY-7703) was 12.2 µM.

`C=C1C(=O)O[C@@H]2C3=C(C)[C@@H](OC(=O)c4ccc(F)cc4)CC3[C@](C)(OC(C)=O)CC[C@@H]12` (stereo partly drawn) gave an IC50 (HepG2 [1]) of 6.2 µM, an IC50 [2] of 39 µM and an Activity (HepG2 [3]) of 78.61%. For the same compound, the IC50 (SMMC-7721) was 4.97 µM and the IC50 (QGY-7703) was 6.78 µM.

For `C=C1C(=O)O[C@@H]2C3=C(C)[C@@H](OC(=O)c4ccc(CC)cc4)CC3[C@](C)(OC(C)=O)CC[C@@H]12` (stereo partly drawn), the Activity (HepG2 [3]) was 42.33%.

In the case of `C=C1C(=O)O[C@@H]2C3=C(C)[C@@H](OC(=O)/C=C/c4ccc(OC)cc4)CC3[C@](C)(OC(C)=O)CC[C@@H]12` (stereo partly drawn), the IC50 (HepG2 [1]) is reported as 12.1 µM, the IC50 [2] is reported as > 100 µM and the Activity (HepG2 [3]) is reported as 61.14%. For the same compound, the IC50 (SMMC-7721) was 5.41 µM and the IC50 (QGY-7703) was 11.8 µM.

With `C=C1C(=O)O[C@@H]2C3=C(C)[C@@H](OC(=O)c4ccc(C#N)cc4)CC3[C@](C)(OC(C)=O)CC[C@@H]12` (stereo partly drawn) the IC50 (HepG2 [1]) was 9.14 µM, the IC50 [2] was > 100 µM and the Activity (HepG2 [3]) was 62.58%. It also gave an IC50 (SMMC-7721) of 6.7 µM and an IC50 (QGY-7703) of 22.8 µM.

With `C=C1C(=O)O[C@@H]2C3=C(C)[C@@H](OC(=O)/C=C/c4ccc([N+](=O)[O-])cc4)CC3[C@](C)(OC(C)=O)CC[C@@H]12` (stereo partly drawn) the Activity (HepG2 [3]) was 42.67%.

In the case of `C=C1C(=O)O[C@@H]2C3=C(C)[C@@H](OC(=O)c4ccccc4)CC3[C@](C)(OC(C)=O)CC[C@@H]12` (stereo partly drawn), the IC50 (HepG2 [1]) is reported as 7.99 µM, the IC50 [2] is reported as > 100 µM and the Activity (HepG2 [3]) is reported as 68.47%. The IC50 (SMMC-7721) was 5.99 µM and the IC50 (QGY-7703) was 13 µM.

Work on `C=C1C(=O)O[C@@H]2C3=C(C)[C@@H](OC(=O)/C=C/c4ccc(C#N)cc4)CC3[C@](C)(OC(C)=O)CC[C@@H]12` (stereo partly drawn) yielded an Activity (HepG2 [3]) of 48.53%.

For `C=C1C(=O)O[C@@H]2C3=C(C)[C@@H](OC(=O)c4ccc(C(C)(C)C)cc4)CC3[C@](C)(OC(C)=O)CC[C@@H]12` (stereo partly drawn), the IC50 (HepG2 [1]) was 11.1 µM, the IC50 [2] was 48.5 µM and the Activity (HepG2 [3]) was 64.41%. For the same compound, the IC50 (SMMC-7721) was 9.37 µM and the IC50 (QGY-7703) was 5.13 µM.

For `C=C1C(=O)O[C@@H]2C3=C(C)[C@@H](OC(=O)/C=C/c4ccc(OCCC)cc4)CC3[C@](C)(OC(C)=O)CC[C@@H]12` (stereo partly drawn), the Activity (HepG2 [3]) was 47.78%.

With `C=C1C(=O)O[C@@H]2C3=C(C)[C@@H](OC(=O)/C=C/c4ccc(C(F)(F)F)cc4)CC3[C@](C)(OC(C)=O)CC[C@@H]12` (stereo partly drawn) the IC50 (HepG2 [1]) was 6.79 µM, the IC50 [2] was 43.3 µM and the Activity (HepG2 [3]) was 71.14%. The IC50 (SMMC-7721) was 6.12 µM and the IC50 (QGY-7703) was 12.7 µM.

`C=C1C(=O)O[C@@H]2C3=C(C)[C@@H](OC(=O)c4ccc(I)cc4)CC3[C@](C)(OC(C)=O)CC[C@@H]12` (stereo partly drawn) showed an IC50 (HepG2 [1]) of 7.57 µM, an IC50 [2] of 36.5 µM and an Activity (HepG2 [3]) of 63.11%. It also gave an IC50 (SMMC-7721) of 4.18 µM and an IC50 (QGY-7703) of 9 µM.

For `C=C1C(=O)O[C@@H]2C3=C(C)[C@@H](OC(=O)c4ccc(C(F)(F)F)cc4)CC3[C@](C)(OC(C)=O)CC[C@@H]12` (stereo partly drawn), the IC50 (HepG2 [1]) was 5.63 µM, the IC50 [2] was 41.1 µM and the Activity (HepG2 [3]) was 72.42%. For the same compound, the IC50 (SMMC-7721) was 5.49 µM and the IC50 (QGY-7703) was 5.64 µM.

`C=C1C(=O)O[C@@H]2C3=C(C)[C@@H](OC(=O)c4ccc(C(C)C)cc4)CC3[C@](C)(OC(C)=O)CC[C@@H]12` (stereo partly drawn) showed an Activity (HepG2 [3]) of 37.86%.
